According to ChEMBL document CHEMBL2384973, “Pharmacological activity of retinoic acid receptor alpha-selective antagonists in vitro and in vivo” (ACS Med Chem Lett, 2013):
In brackets after ≈: the same amount, converted by molar mass. Activity calls are given as the source filed them. The calls are words filed in the database; no cut-off is given here.

Tests used:
Mus musculus [1] = experiment: Inhibition of spermatogenesis in CD1 mouse assessed as change in morphology of caudal epididymides at 10 mg/kg, po for 7 days measured after 1 month by bright-field microscopic analysis; assay type: functional, organism-based; parameters: dose 10 mg/kg
How it was run: (§1)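 Male CD1 mice dosed by oral gavage at 2 or 10 mg/kg daily for 7 days, controls vehicle only; testes and epididymides collected one month post-treatment for histological staging of tubules (spermatid alignment at stage VIII, sperm release at stage IX).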

Mus musculus [2] = experiment: Toxicity in CD1 mouse assessed as change in testosterone levels at 2 to 10 mg/kg, po for 7 days by enzyme immunoassay relative to control; assay type: organism-based; parameters: dose 2-10 mg/kg, route oral; conditions: in vivo, 168 h
How it was run: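 Male CD1 mice treated orally at two regimens (2 or 10 mg/kg daily, 7 days); sera collected for testosterone determination, values plotted for individual mice.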

Mus musculus [3] = experiment: Inhibition of spermatogenesis in CD1 mouse assessed as change in alignment of step 16 spermatids at lumen in stage 8 tubules in testes at 2 to 10 mg/kg, po for 7 days measured after 1 month by bright-field microscopic analysis relative to control; assay type: functional, organism-based; how it was run: as §1
Mus musculus [4] = experiment: Inhibition of spermatogenesis in CD1 mouse assessed as asynchronization of spermatogenic cell association at 10 mg/kg, po for 7 days measured after 1 month by bright-field microscopic analysis; assay type: functional, organism-based; parameters: dose 10 mg/kg; how it was run: as §1
Mus musculus [5] = experiment: Toxicity in CD1 mouse assessed as change in testicular weight at 2 to 10 mg/kg, po for 7 days relative to control; assay type: organism-based; parameters: dose 2-10 mg/kg, route oral; conditions: in vivo, 168 h
How it was run: (§2)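 Male CD1 mice gavaged daily with 2 or 10 mg/kg for 7 days, vehicle controls; body weight followed throughout; testes weighed one month post-treatment; mean ± SD of five mice per regimen, paired Student's t-test against age-matched controls.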

Mus musculus [6] = experiment: Inhibition of spermatogenesis in CD1 mouse assessed as change in motility of epididymal sperm at 10 mg/kg, po for 7 days measured after 1 month by bright-field microscopic analysis; assay type: functional, organism-based; parameters: dose 10 mg/kg
Mus musculus [7] = experiment: Toxicity in CD1 mouse assessed as change in body weight at 2 to 10 mg/kg, po; assay type: organism-based; parameters: dose 2-10 mg/kg, route oral; conditions: in vivo; how it was run: as §2
Mus musculus [8] = experiment: Inhibition of spermatogenesis in CD1 mouse assessed as presence of vacuolar-like spaces at 10 mg/kg, po for 7 days measured after 1 month by bright-field microscopic analysis; assay type: functional, organism-based; parameters: dose 10 mg/kg; how it was run: as §1
Mus musculus [9] = experiment: Inhibition of spermatogenesis in CD1 mouse assessed as change in sperm release at stage 9 into lumen in testes at 2 to 10 mg/kg, po for 7 days measured after 1 month by bright-field microscopic analysis relative to control; assay type: functional, organism-based; how it was run: as §1
Caco-2 [10] = experiment: Permeability from apical to basolateral side in human Caco2 cells at 10^-5 M at pH 6.5 to 7.4; assay type: ADME, cell-based; conditions: caco-2, pH 6.5, 10 µM
How it was run: (§3)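 Caco-2 monolayers with apical/basolateral pH gradient 6.5/7.4, compound at 1.0 × 10–5 M; apparent permeability (cm/s) measured in A→B and B→A directions, with percent recovery reported.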

[11] = Aqueous solubility of the compound in PBS at pH 7.4; assay type: physicochemical; conditions: buffer
How it was run: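 Aqueous solubility determined in PBS buffer, pH 7.4; tested range <1–200 μM.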

Plasma [12] = experiment: Plasma protein binding in CD1 mouse at 10^-5 M; assay type: ADME, cell-free; conditions: 10 µM
How it was run: (§4)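 Binding to CD-1 mouse plasma proteins tested at 1.0 × 10–5 M; percent bound and percent recovery reported.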

Mus musculus [13] = experiment: Effect on spermatogenesis in CD1 mouse assessed as sperm release into testicular lumen at 2 to 10 mg/kg, po for 7 days; assay type: functional, organism-based; how it was run: as §1
Mus musculus [14] = experiment: Effect on spermatogenesis in CD1 mouse assessed as disruptive effect on spermatid alignment at 2 to 10 mg/kg, po for 7 days; assay type: functional, organism-based; how it was run: as §1
[15] = Metabolic stability in CD1 mouse liver microsomes assessed as parent compound remaining at 10^-6 M after 60 mins; assay type: ADME, Microsome; conditions: read-out: Stability
How it was run: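 CD-1 mouse liver microsomes incubated with compound at 1.0 × 10–6 M for 60 min; percent parent compound remaining determined.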

[16] = Chemical stability of the compound by HPLC-MS analysis; assay type: physicochemical
[17] = Permeability from apical to basolateral side in human Caco2 cells assessed as drug recovery at 10^-5 M at pH 6.5 to 7.4; assay type: ADME, cell-based; conditions: Caco-2, pH 6.5, read-out: permeability; how it was run: as §3
Plasma [18] = experiment: Drug recovery in CD1 mouse plasma 10^-5 M; assay type: ADME, cell-free; conditions: 10 µM; how it was run: as §4
[19] = Partition coefficient, log D of the compound in n-octanol-PBS at 10^-4 M at pH 7.4; assay type: physicochemical; conditions: octanol/water, pH 7.4, 100 µM
How it was run: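 log D determined at pH 7.4 by n-octanol/PBS partitioning, reported as weighted average.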

Mus musculus [20] = experiment: Effect on spermatogenesis in CD1 mouse at 10 mg/kg, iv for 7 days measured after 4 weeks; assay type: functional, organism-based; parameters: dose 10 mg/kg
How it was run: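 Male mice dosed intravenously at 10 mg/kg; testes examined histologically 4 weeks post-treatment for spermatogenesis.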

[21] = Drug uptake in CD1 mouse testes at 39 mg/kg, po; assay type: ADME, organism-based, Testis; parameters: dose 39 mg/kg, route oral; conditions: in vivo
Mus musculus [22] = experiment: Effect on spermatogenesis in CD1 mouse assessed as disruptive effect on spermatid alignment at 10 mg/kg, iv after 6 days; assay type: functional, organism-based; parameters: dose 10 mg/kg
How it was run: (§5)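 Male mice given 10 mg/kg intravenously daily; testes examined histologically at end of treatment (6 days, n = 2; 7 days, n = 2) for spermatid alignment and sperm release into the lumen; vehicle controls.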

Plasma [23] = experiment: Fraction unbound in CD1 mouse plasma; assay type: ADME, cell-free; how it was run: as §4
Mus musculus [24] = experiment: Effect on spermatogenesis in CD1 mouse assessed as disruptive effect on spermatid alignment at 10 mg/kg, iv after 7 days; assay type: functional, organism-based; parameters: dose 10 mg/kg; how it was run: as §5
Caco-2 [25] = experiment: Permeability from basolateral to apical side in human Caco2 cells at 10^-5 M at pH 6.5 to 7.4; assay type: ADME, cell-based; conditions: caco-2, pH 6.5, 10 µM; how it was run: as §3
Mus musculus [26] = experiment: Effect on spermatogenesis in CD1 mouse assessed as sperm release into testicular lumen at 10 mg/kg, iv after 7 days; assay type: functional, organism-based; parameters: dose 10 mg/kg; how it was run: as §5
Mus musculus [27] = experiment: Effect on spermatogenesis in CD1 mouse assessed as sperm release into testicular lumen at 10 mg/kg, iv after 6 days; assay type: functional, organism-based; parameters: dose 10 mg/kg; how it was run: as §5
Mus musculus [28] = experiment: Defect in spermatogenesis in CD1 mouse testicular tubules at 10 mg/kg, ip after 7 days; assay type: functional, organism-based; parameters: dose 10 mg/kg
How it was run: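 Male mice dosed intraperitoneally at 10 mg/kg daily for 7 days (n = 4); testicular tubules examined histologically one day post-treatment for retained spermatids, with defects quantified.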

[29] = Metabolic stability in CD1 mouse intestinal microsomes assessed as parent compound remaining at 10^-6 M after 60 mins; assay type: ADME, Intestine; conditions: read-out: Stability
How it was run: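 CD-1 mouse intestinal microsomes incubated with compound at 1.0 × 10–6 M for 60 min; percent parent remaining determined.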

[30] = molecular target: T1, Retinoic acid receptor alpha (Homo sapiens) (UniProt P10276); experiment: Antagonist activity at human RARalpha expressed in human HeLa cells assessed as inhibition of ATRA-induced RARE transactivation after 24 hrs by chloramphenicol acetyltransferase reporter gene assay; assay type: cell-based
T1 sequence (whole entry): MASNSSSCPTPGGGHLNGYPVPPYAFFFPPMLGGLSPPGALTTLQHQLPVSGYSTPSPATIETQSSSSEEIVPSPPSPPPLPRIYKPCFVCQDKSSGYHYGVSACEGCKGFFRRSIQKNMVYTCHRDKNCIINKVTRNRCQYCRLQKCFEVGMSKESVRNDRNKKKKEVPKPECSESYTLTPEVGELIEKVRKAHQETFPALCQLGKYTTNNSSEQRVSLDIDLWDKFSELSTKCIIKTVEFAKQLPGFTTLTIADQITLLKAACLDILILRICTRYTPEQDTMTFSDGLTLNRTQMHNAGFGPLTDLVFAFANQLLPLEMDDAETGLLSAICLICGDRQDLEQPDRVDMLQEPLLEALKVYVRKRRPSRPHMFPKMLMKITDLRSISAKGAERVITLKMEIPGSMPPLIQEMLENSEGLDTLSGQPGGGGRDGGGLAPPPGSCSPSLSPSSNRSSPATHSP
How it was run: (§6)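 HeLa cells cotransfected with RAR constructs and a constant beta-galactosidase plasmid as internal control, given 10–7 M ATRA (submaximal) plus increasing concentrations of compound; CAT reporter expression measured after 24 h. RARα, RARβ and RARγ tested. Vehicle control was dilution medium without retinoid; ATRA served as positive control.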

[31] = Permeability from basolateral to apical side in human Caco2 cellsassessed as drug recovery at 10^-5 M at pH 6.5 to 7.4; assay type: ADME, cell-based; conditions: Caco-2, pH 6.5, read-out: permeability; how it was run: as §3
[32] = molecular target: T1, Retinoic acid receptor alpha (Homo sapiens); experiment: Antagonist activity at human RARalpha expressed in human HeLa cells assessed as inhibition of ATRA-induced RARE-chloramphenicol acetyltransferase reporter gene expression after 24 hrs by transactivation competition assay; assay type: cell-based; how it was run: as §6
[33] = Drug uptake in CD1 mouse testes at 3 mg/kg, iv; assay type: ADME, organism-based, Testis; parameters: dose 3 mg/kg, route intravenous; conditions: in vivo

Row | SMILES | inhibition (Mus musculus [1]) | Activity (Mus musculus [2]) | inhibition (Mus musculus [3]) | inhibition (Mus musculus [4]) | Activity (Mus musculus [5]) | inhibition (Mus musculus [6]) | Activity (Mus musculus [7]) | inhibition (Mus musculus [8]) | inhibition (Mus musculus [9]) | permeability (Caco-2 [10]) [×10⁻⁶ cm/s] | solubility [11] [µM] | PPB (Plasma [12]) [%] | remaining at 1 h, 1 µM [15] [%] | Stability [16] | recovery at 10 µM [17] [%] | Drug recovery (Plasma [18]) [%] | logD [19] | also measured
1 | CC1(C)CC=C(c2cnc3ccccc3c2)c2cc(C(=O)Nc3ccc(C(=O)O)cc3)ccc21 | inactive | Non-toxic | inactive | inactive | Non-toxic | inactive | Non-toxic | inactive | inactive |  |  |  |  |  |  |  |  | 
2 | CC1(C)CC=C(c2ccccc2)c2cc(/C=C/c3ccc(C(=O)O)cc3)ccc21 |  |  |  |  |  |  |  |  |  | < 0.7 | 3.1 (≈ 1.18 µg/mL) | 95.3 | 79 | Stable | 14 | 93.3 | 3.25 | Activity (Mus musculus [13]): Active; Activity (Mus musculus [14]): Active
3 | Cc1ccc(C2=CCC(C)(C)c3ccc(C(=O)Nc4ccc(C(=O)O)cc4)cc32)cc1 | inactive | Non-toxic | inactive | inactive | Non-toxic | inactive | Non-toxic | inactive | inactive | 8.3 | 136 (≈ 56 µg/mL) | 99.2 | 49 | Stable | 20 | 99.8 | 3.84 | Activity (Mus musculus [20]): inactive; Drug uptake [21]: Not Active; Activity (Mus musculus [22]): Active; Fu (Plasma [23]): 0.8%; Activity (Mus musculus [24]): Active; permeability (Caco-2 [25]): 0.7 ×10⁻⁶ cm/s; Activity (Mus musculus [26]): Active; Activity (Mus musculus [27]): Active; Activity (Mus musculus [28]): Active; remaining at 1 h, 1 µM [29]: 86%; Activity [30]: Active; recovery at 10 µM [31]: 46%; Activity [32]: Active; Drug uptake [33]: Active
